Test results as given in ChEMBL document CHEMBL2390926, “Identification of novel FLT3 kinase inhibitors” (Eur J Med Chem, 2013).
Calls of active or inactive are those of the source. The rule behind the calls is not given here.

Columns and labels:
BaF3 = assay: Cytotoxicity against mouse BA/F3 cells transfected with FLT3-ITD at 1 uM after 24 hrs by plate reader analysis; assay type: functional, cell-based
KG-1 = assay: Cytotoxicity against human KG1 cells after 72 hrs by plate reader analysis; assay type: functional, cell-based; conditions: KG-1, 72 h
HEL = assay: Cytotoxicity against human HEL cells after 72 hrs by plate reader analysis; assay type: functional, cell-based
EOL1 = assay: Cytotoxicity against human EOL-1 cells after 72 hrs by plate reader analysis; assay type: functional, cell-based; conditions: EOL1, 72 h
MV4-11 = assay: Cytotoxicity against human MV4-11 cells after 72 hrs by plate reader analysis; assay type: functional, cell-based; conditions: MV4-11, 72 h
[1] = target: T1, Non-receptor tyrosine-protein kinase TNK1 (Homo sapiens) (UniProt Q13470); assay: Inhibition of TNK1 (unknown origin) transfected in mouse Ba/F3 cells at 1 uM after 24 hrs; assay type: cell-based; conditions: BaF3
T1 sequence (whole entry): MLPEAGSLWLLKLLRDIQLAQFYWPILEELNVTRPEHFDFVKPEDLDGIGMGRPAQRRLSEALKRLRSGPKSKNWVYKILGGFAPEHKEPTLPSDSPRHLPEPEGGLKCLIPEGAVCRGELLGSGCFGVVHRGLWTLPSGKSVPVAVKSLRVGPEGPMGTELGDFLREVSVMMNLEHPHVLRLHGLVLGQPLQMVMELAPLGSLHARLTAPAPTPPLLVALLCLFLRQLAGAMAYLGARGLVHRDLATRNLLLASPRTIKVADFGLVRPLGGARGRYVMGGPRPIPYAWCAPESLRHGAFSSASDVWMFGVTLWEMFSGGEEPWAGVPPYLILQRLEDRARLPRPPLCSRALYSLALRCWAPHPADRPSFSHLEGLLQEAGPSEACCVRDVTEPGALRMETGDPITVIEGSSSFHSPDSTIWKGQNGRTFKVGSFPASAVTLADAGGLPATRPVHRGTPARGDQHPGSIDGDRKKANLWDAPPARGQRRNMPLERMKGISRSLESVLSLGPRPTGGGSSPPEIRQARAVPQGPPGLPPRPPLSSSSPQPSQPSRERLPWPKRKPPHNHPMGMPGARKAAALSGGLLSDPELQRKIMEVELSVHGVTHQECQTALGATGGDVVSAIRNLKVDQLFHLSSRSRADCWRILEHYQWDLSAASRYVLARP

[2] = target: T2, Megakaryocyte-associated tyrosine-protein kinase (Homo sapiens) (UniProt P42679); assay: Inhibition of MATK1 (unknown origin) transfected in mouse Ba/F3 cells at 1 uM after 24 hrs; assay type: cell-based; conditions: BaF3
T2 sequence (whole entry): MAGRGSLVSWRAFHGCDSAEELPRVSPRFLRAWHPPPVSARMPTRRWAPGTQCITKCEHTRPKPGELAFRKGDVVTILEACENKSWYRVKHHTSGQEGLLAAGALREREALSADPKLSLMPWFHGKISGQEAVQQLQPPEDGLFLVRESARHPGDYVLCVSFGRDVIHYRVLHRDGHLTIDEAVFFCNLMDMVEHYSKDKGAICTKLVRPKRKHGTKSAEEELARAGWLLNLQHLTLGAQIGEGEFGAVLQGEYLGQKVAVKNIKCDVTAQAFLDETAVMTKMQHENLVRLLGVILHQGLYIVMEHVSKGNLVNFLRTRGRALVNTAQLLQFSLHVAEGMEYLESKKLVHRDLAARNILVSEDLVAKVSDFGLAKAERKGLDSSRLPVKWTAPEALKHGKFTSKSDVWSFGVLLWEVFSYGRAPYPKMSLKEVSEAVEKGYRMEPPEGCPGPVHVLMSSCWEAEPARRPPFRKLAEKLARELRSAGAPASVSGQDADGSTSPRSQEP

[3] = target: Leukocyte tyrosine kinase receptor (Homo sapiens) (UniProt P29376); assay: Inhibition of LTK (unknown origin) transfected in mouse Ba/F3 cells at 1 uM after 24 hrs; assay type: cell-based; conditions: BaF3
Leukocyte tyrosine kinase receptor (Homo sapiens), sequence (P29376 whole entry): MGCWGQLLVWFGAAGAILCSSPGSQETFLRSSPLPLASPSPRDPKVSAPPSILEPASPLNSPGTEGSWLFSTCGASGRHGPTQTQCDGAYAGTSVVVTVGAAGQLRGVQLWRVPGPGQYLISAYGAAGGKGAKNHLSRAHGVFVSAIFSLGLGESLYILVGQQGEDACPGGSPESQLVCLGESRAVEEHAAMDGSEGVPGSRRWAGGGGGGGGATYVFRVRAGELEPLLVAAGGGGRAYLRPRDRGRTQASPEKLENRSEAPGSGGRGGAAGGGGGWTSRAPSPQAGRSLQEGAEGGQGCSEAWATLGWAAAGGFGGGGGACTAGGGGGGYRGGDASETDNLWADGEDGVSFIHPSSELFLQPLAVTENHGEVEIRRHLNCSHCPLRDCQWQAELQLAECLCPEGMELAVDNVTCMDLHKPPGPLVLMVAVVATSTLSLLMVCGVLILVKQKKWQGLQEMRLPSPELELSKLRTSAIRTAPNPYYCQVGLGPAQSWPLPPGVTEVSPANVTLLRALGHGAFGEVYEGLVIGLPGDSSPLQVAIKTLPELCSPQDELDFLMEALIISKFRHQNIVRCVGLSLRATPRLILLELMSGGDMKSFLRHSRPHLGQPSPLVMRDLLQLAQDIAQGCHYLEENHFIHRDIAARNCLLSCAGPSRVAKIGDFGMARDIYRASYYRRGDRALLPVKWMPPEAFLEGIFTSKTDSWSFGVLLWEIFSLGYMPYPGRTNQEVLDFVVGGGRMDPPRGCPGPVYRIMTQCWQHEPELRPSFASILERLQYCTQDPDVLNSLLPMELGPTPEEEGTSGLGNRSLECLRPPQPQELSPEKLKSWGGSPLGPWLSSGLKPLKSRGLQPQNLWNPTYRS
In short: (§1)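 Kinase specificity panel: each Ba/F3 line transformed with one of 24 tyrosine kinases depends on that kinase to grow. Cells were given compound at 1 or 5 µM for 24 h, with DMSO as comparator. Percentage growth was read by ATP-lite luminescence and reported as mean ± SEM.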

[4] = target: Insulin-like growth factor 1 receptor (Homo sapiens) (UniProt P08069); assay: Inhibition of IGF1R (unknown origin) transfected in mouse Ba/F3 cells at 1 uM after 24 hrs; assay type: cell-based; conditions: BaF3; in short: as §1
Insulin-like growth factor 1 receptor (Homo sapiens), sequence (P08069 31-736 limits assumed): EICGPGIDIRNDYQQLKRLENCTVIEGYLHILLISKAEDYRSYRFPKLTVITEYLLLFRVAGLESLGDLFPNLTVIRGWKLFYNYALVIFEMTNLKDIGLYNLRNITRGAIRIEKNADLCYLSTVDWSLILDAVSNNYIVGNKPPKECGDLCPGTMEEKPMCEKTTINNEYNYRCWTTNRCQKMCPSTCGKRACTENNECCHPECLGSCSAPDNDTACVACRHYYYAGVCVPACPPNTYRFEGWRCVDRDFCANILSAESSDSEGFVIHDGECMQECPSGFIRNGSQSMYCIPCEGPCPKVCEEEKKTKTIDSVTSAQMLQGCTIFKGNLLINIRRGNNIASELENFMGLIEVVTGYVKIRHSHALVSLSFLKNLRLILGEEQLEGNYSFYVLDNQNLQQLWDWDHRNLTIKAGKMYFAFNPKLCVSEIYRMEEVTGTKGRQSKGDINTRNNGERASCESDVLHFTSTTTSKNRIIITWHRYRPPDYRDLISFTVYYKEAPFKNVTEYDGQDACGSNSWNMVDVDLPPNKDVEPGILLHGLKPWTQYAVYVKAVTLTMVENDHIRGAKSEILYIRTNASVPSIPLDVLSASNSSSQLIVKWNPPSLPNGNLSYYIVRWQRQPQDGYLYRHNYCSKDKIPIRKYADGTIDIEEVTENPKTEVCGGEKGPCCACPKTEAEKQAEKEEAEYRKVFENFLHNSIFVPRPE
Insulin-like growth factor 1 receptor (Homo sapiens), sequence (P08069 741-1367 limits assumed): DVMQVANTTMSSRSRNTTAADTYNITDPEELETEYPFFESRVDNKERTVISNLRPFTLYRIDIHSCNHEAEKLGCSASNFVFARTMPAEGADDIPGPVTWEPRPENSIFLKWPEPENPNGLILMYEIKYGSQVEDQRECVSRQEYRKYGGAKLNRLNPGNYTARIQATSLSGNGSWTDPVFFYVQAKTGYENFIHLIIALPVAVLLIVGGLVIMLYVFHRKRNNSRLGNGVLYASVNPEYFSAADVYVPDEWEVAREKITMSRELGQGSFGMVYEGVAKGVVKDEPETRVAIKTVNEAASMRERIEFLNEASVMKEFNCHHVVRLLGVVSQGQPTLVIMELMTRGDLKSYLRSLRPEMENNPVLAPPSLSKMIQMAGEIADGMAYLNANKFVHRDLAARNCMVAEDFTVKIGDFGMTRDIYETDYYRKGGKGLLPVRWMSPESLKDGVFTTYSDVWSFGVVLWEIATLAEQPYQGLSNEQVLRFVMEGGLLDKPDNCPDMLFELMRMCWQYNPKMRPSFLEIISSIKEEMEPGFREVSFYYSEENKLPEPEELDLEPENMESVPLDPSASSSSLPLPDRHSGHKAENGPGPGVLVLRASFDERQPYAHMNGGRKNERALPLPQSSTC

[5] = target: Fibroblast growth factor receptor 3 (Homo sapiens) (UniProt P22607); assay: Inhibition of FGFR3 (unknown origin) transfected in mouse Ba/F3 cells at 1 uM after 24 hrs; assay type: cell-based; conditions: BaF3; in short: as §1
Fibroblast growth factor receptor 3 (Homo sapiens), sequence (P22607 23-806 limits assumed): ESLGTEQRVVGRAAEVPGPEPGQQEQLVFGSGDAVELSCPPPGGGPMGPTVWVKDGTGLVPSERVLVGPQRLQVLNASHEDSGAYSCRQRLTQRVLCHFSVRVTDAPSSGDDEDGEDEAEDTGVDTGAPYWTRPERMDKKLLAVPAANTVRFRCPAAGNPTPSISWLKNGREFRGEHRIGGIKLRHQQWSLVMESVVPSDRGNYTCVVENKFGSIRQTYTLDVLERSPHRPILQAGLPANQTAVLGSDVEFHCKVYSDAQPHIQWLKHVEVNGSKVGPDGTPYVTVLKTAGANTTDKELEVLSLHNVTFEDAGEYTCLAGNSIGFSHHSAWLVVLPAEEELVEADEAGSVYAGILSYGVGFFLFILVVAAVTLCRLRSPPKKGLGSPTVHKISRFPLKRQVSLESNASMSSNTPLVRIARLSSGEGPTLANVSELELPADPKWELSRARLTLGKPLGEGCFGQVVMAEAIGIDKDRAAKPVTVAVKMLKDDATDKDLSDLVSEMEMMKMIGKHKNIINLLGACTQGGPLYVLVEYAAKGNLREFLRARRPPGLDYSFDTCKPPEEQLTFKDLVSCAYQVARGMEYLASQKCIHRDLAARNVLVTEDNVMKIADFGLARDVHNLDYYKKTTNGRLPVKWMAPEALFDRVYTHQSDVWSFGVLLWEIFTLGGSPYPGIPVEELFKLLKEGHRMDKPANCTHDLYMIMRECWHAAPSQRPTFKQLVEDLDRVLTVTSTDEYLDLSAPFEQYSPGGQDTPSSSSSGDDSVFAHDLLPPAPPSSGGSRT

[6] = target: Receptor tyrosine-protein kinase erbB-2 (Homo sapiens) (UniProt P04626); assay: Inhibition of ERBB2 (unknown origin) transfected in mouse Ba/F3 cells at 1 uM after 24 hrs; assay type: cell-based; conditions: BaF3; in short: as §1
[7] = target: T3, Ephrin type-A receptor 8 (Homo sapiens) (UniProt P29322); assay: Inhibition of EPHA8 (unknown origin) transfected in mouse Ba/F3 cells at 1 uM after 24 hrs; assay type: cell-based; conditions: BaF3; in short: as §1
T3 sequence (whole entry): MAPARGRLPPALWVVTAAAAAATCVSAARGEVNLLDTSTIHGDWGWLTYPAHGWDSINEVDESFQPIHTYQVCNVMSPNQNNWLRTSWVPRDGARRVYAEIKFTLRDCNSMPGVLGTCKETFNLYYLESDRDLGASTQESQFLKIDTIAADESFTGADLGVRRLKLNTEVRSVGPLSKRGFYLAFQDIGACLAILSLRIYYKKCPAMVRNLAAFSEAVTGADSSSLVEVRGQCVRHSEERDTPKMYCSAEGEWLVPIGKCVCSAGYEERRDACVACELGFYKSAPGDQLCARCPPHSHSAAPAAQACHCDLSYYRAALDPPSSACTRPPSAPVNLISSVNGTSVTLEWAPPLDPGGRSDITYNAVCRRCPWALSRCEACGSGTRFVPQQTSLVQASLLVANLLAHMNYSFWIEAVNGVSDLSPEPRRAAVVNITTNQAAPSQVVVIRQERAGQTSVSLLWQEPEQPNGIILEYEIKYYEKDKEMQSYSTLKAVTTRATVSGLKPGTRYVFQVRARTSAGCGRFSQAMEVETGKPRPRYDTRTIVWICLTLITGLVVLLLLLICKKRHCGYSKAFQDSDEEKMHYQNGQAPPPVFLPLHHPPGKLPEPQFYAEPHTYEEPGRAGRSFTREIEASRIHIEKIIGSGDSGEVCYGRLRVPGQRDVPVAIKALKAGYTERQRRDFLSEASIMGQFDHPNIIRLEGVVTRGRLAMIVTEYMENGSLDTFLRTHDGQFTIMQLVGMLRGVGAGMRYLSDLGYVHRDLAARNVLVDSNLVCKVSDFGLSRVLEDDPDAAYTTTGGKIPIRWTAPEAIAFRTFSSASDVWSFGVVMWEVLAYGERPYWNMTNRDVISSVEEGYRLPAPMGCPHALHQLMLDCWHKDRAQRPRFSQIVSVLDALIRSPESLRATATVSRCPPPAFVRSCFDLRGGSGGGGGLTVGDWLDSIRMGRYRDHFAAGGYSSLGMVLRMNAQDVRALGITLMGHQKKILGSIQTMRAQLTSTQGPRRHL

[8] = target: Ephrin type-A receptor 2 (Homo sapiens) (UniProt P29317); assay: Inhibition of EPHA2 (unknown origin) transfected in mouse Ba/F3 cells at 1 uM after 24 hrs; assay type: cell-based; conditions: BaF3; in short: as §1
Ephrin type-A receptor 2 (Homo sapiens), sequence (P29317 whole entry): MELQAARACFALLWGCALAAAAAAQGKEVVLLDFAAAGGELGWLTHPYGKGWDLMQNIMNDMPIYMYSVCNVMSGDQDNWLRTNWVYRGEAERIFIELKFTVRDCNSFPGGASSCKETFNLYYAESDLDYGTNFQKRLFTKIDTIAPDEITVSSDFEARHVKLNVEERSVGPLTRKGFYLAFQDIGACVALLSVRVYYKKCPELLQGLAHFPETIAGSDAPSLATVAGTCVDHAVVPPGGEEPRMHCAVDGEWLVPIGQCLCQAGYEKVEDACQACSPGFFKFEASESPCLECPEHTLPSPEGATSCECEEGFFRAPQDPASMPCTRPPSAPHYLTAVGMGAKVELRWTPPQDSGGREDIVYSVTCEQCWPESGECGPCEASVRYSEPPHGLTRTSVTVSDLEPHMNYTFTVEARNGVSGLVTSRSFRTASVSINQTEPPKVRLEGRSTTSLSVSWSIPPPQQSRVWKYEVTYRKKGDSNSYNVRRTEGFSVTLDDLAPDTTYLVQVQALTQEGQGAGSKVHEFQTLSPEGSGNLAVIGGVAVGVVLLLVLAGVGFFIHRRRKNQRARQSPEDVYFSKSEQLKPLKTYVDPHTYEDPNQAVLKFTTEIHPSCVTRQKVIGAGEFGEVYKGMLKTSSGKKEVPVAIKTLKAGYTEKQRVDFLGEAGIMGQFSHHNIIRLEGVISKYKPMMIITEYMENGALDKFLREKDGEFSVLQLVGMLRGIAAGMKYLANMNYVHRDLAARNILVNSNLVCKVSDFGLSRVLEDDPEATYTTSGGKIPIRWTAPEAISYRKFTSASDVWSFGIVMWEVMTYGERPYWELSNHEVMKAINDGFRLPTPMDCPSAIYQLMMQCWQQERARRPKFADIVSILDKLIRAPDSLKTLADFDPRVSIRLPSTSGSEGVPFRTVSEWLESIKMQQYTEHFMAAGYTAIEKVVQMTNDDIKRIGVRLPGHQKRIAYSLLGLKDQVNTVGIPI

SMILES	inhibition [1]	inhibition [2]	inhibition [3]	inhibition [4]	inhibition [5]	inhibition [6]	inhibition [7]	inhibition [8]	Activity (BaF3)	EC50 (KG-1)	EC50 (HEL)	EC50 (EOL1)	EC50 (MV4-11)
Cc1ccc(-n2cnc3cc(Nc4nnc(C)c5ccccc45)ccc32)cc1	–	–	–	–	–	–	–	–	Active	20 µM	14 µM	0.889 µM	3.41 µM
Fc1ccc(-c2n[nH]cc2-c2ccncc2)cc1Cl	–	–	–	–	–	–	–	–	Active	24 µM	1000 µM	0.382 µM	2.75 µM
COc1ccc(C(=O)Nc2cc(-c3ccccc3)[nH]n2)cc1	inactive	inactive	inactive	inactive	inactive	inactive	inactive	inactive	Active	15 µM	47 µM	0.066 µM	0.142 µM

More lines, main results first:

inhibition [1]	inhibition [2]	inhibition [3]	inhibition [4]	inhibition [5]	inhibition [6]	inhibition [7]	inhibition [8]	SMILES	Activity (BaF3)	EC50 (KG-1)	EC50 (HEL)	EC50 (EOL1)	EC50 (MV4-11)
inactive	inactive	inactive	inactive	inactive	inactive	inactive	inactive	Cc1cccc(C(=O)Nc2cc(-c3ccc(F)cc3)n[nH]2)c1	Active	29 µM	62 µM	0.202 µM	1.78 µM
inactive	inactive	inactive	inactive	inactive	inactive	inactive	inactive	Cc1ccc(-c2cc(NC(=O)c3ccc(F)cc3)[nH]n2)cc1	Active	28 µM	1000 µM	0.502 µM	2.82 µM
